Reference: PubChem BioAssay AID624306 (The Scripps Research Institute Molecular Screening Center, 2012)
Active and inactive are the calls of the source.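 The calls were made as follows: active = inhibition of insulin-degrading enzyme persists after dilution, judged irreversible; inactive = inhibition lost or reduced after dilution, judged reversible.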

Target: Insulin-degrading enzyme (Homo sapiens) (UniProt P14735)
Assay: dilution reversibility, CF mutant IDE inhibitors – biochemical, cysteine-free mutant, FRET1 fluorogenic peptide, mechanism study for IDE inhibitor project, late-stage follow-up (AID 624306)
Conditions: recombinant cysteine-free IDE, FRET1 fluorescence
Procedure, shortened: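 System: Mutant insulin-degrading enzyme (IDE) | Input: Mutant IDE at 1 nM in the well | Also added: Substrate 1 µM | Dosing: Top compound dose 100 µM | Times: Kinetic reads every 2 min over 2 h, room temperature | Technique: Fluorescence at 335/385 nm | Controls: Vehicle (high) and no-enzyme (low) wells | Replication: Triplicate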

Insulin-degrading enzyme (Homo sapiens), sequence (P14735 whole entry, looked up): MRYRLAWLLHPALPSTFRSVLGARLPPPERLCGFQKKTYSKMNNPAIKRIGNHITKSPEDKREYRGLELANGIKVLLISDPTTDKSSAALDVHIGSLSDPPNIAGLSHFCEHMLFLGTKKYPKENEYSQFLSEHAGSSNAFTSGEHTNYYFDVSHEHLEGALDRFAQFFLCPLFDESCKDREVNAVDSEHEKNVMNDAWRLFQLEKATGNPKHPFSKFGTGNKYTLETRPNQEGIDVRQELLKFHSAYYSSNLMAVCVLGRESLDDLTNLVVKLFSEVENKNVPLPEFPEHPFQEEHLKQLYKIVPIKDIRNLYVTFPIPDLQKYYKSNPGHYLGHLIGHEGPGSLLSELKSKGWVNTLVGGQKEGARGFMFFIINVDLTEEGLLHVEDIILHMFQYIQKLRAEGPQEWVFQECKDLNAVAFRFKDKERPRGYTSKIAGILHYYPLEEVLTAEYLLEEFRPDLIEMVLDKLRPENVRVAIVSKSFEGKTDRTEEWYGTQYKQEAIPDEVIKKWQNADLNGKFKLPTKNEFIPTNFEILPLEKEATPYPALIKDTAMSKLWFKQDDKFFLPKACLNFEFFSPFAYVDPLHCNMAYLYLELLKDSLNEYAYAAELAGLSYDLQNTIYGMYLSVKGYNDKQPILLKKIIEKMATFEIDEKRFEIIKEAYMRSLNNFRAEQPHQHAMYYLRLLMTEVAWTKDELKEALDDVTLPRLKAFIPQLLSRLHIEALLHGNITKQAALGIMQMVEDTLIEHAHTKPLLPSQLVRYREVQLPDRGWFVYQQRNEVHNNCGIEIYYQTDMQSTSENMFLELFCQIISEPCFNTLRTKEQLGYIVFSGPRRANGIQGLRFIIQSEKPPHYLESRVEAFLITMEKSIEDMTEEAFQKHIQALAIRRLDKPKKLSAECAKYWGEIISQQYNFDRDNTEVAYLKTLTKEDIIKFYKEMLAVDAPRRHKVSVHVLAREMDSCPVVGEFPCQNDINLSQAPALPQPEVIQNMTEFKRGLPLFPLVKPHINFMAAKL

Structure (SMILES)	outcome
COc1cccc(-c2nnc(SCc3nc4ccccc4[nH]3)n2Cc2ccco2)c1	inactive
Clc1cccc(-c2nnc(SCc3nc4ccccc4[nH]3)n2Cc2ccco2)c1	inactive
O=C(O)c1ccccc1NS(=O)(=O)c1cccc(-n2sc3ccccc3c2=O)c1	active
Cn1c(=O)c(C(=O)CN2CCCc3ccccc32)c(N)n(Cc2ccccc2)c1=O	inactive
Cc1cccc(-c2nnc(SCc3nc4ccccc4[nH]3)n2Cc2ccco2)c1	inactive
O=c1c2ccccc2sn1-c1cc(S(=O)(=O)N2CCOCC2)ccc1N1CCOCC1	active
Cc1c(CCC(=O)NCCCn2ccnc2)c(=O)oc2cc3oc4c(c3cc12)CCCC4	inactive
COc1cc(/C=C2\SC(=S)N(NC(C)=O)C2=O)ccc1OC(=O)c1ccco1	inactive
COc1ccc(C(=O)N2CCN(C(=O)C3COc4ccccc4O3)CC2)cc1OC (stereo not given)	inactive
O=C(Nc1cccc(C(F)(F)F)c1)c1csc(-c2ccncc2)n1	inactive
